Experimental data of several laboratories.
Lines come from different studies, so protocols differ.

Structure (SMILES) | species | medium | route | dose | setting | clearance
CC(F)(F)CN1Cc2cc(C(F)(F)F)ncc2C2=CN=C(NCc3c(F)ccc4c3CCO4)N3C=NC(C1=O)C23 (stereo not shown) | male CD-1 mouse | plasma | intravenous | 2 mg/kg | – | 0.39 mL/min/kg
COc1cc(OC)c2nccc(N3CCc4c(cc(Cn5ccnc5)cc4-c4cn(C)nc4C(F)(F)F)C3=O)c2c1 | male CD-1 mouse | plasma | intravenous | 3 mg/kg | – | 63 mL/min/kg
NC(=S)NN=Cc1ncccc1N | female C57BL/6 mouse | plasma | intravenous | 20 mg/kg | – | 13.8 mL/min/kg
COc1ccc2nccc(N3CCc4c(cc(Cn5ccnc5)cc4-c4cn(C)nc4C(F)(F)F)C3=O)c2c1 | male CD-1 mouse | plasma | intravenous | 3 mg/kg | – | 27 mL/min/kg
Cc1noc(C)c1-c1ccc2nc(-c3cnn(CC(C)(C)O)c3)nc(N3CCOC[C@@H]3c3ccccc3)c2c1 | CD-1 mouse | plasma | intravenous | 2 mg/kg | – | 7.3 mL/min/kg
NCC1CCN(c2nc(-c3ccncc3)nc3sc4c(c23)CCCC4)CC1 | female CD-1 mouse | plasma | intravenous | 10 mg/kg | – | 38 mL/min/kg
CC(C)(C)c1ccc(O)c(CN(Cc2cc(C(C)(C)C)ccc2O)C2CCC(NC(N)=O)CC2)c1 (stereo not shown) | male C57BL/6 mouse | plasma | oral | 10 mg/kg | single dose | 32.3 mL/min/kg
O=C(CS(=O)(=O)O)Nc1ccc(N2CCOCC2)c(Br)c1 | CD-1 mouse | blood | intravenous | 2 mg/kg | – | 62 mL/min/kg
O=C1C2N=CN3C(NCc4c(F)ccc5c4CCO5)=NC=C(c4cnc(C(F)(F)F)cc4CN1CC(F)F)C23 (stereo not shown) | male CD-1 mouse | plasma | intravenous | 2 mg/kg | – | 0.59 mL/min/kg
CN(C)C/C=C/C(=O)Nc1ccc(O[C@@H]2CCC[C@@H](Nc3ncc(Cl)c(-c4c[nH]c5ccccc45)n3)C2)cc1 | male Swiss mouse | plasma | intravenous | 3 mg/kg | – | 24.9 mL/min/kg
COc1nc(-c2cc(C)c(N[C@@H](C)c3ccc(F)cc3)nn2)ccc1-n1cnc(C)c1 | male CD-1 mouse | plasma | intravenous | 1 mg/kg | single dose | 3.9 mL/min/kg
Cc1c(Br)cc(NC(=O)NS(=O)(=O)O)cc1Br | CD-1 mouse | blood | intravenous | 2 mg/kg | – | 5.65 mL/min/kg
CC[C@H](C)[C@@H]1NC(=O)[C@@](C)(NC(=O)[C@H](CCCNC(=N)N)NC(=O)[C@H](CC(C)C)NC(=O)[C@@H](NC(=O)[C@H](CCC(N)=O)NC(=O)[C@H](CC(C)C)NC(C)=O)[C@@H](C)O)CCCC=CCCC[C@@](C)(C(=O)N[C@@H](CC(C)C)C(=O)N[C@@H](Cc2ccc3ccccc3c2)C(N)=O)NC(=O)[C@H](CCCNC(=N)N)NC(=O)[C@H](CCC(N)=O)NC1=O | male BALB/c mouse | plasma | intravenous | 15 mg/kg | – | 0.96 mL/min/kg
Nc1ncc(-c2ccncc2)nc1Nc1ccc2[nH]ccc2c1 | male C57BL/6 mouse | plasma | intravenous | 5 mg/kg | – | 112 mL/min/kg
CCO[C@H]1CCN(Cc2c(OC)cc(C)c3[nH]ccc23)[C@H](c2ccc(C(=O)O)cc2)C1 | C57BL/6 mouse | plasma | intravenous | 1 mg/kg | – | 16 mL/min/kg
CC(C)(Oc1cccc(N2CCC[C@@H](C(=O)N(Cc3ccc(-c4cn[nH]c4)cc3)C3CC3)C2)c1)C(=O)N1CCNCC1.Cl | male C57BL/6 mouse | plasma | intravenous | 1 mg/kg | – | 44.2 mL/min/kg
CNC(=O)c1cc(OC)cc2c(N3CCc4c(cc(Cn5ccnc5)cc4-c4cn(C)nc4C(F)(F)F)C3=O)ccnc12 | male CD-1 mouse | plasma | intravenous | 3 mg/kg | – | 15 mL/min/kg
Cc1noc(C)c1-c1ccc2nc(-c3cnn(CC(C)(C)O)c3)nc(N3CCNC[C@@H]3c3ccccc3)c2c1 | CD-1 mouse | plasma | intravenous | 2 mg/kg | – | 272 mL/min/kg
CNCCN(C)c1cc(C#N)cc(CCc2cc(C)cc(N)n2)c1 | male BALB/c mouse | brain | intravenous | 2 mg/kg | – | 21 mL/min/kg
